High-throughput results as filed in PubChem.
TCR-CD3 inh = inhibitors of human TCR-CD3 interaction, primary screen, biochemical, fluorescence, TAMRA-labeled TCR probe; T-cell receptor (TCR); inhibition, % at 9.4 µM; 360,000 tested, 0.37% active; in the data active means inhibition above about 19%;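 further: recombinant mutant TCR 2C K166C tagged with TAMRA read by polarization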
SIAE primary = human SIAE inhibitors, primary screen, biochemical, fluorescence polarization, FP-Rh probe, 1536-well HTS. AID 1053197, 2014. Sialate O-acetylesterase (Homo sapiens), Q9HAT2. 370,000 tested, 0.69% active. inhibition, % at 9.66 µM. SIAE FP-Rh probe binding;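 active means inhibition above a cutoff: mean of compounds within the control limits plus 3 SD of those, cut at about 17% in these data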
DDE Tn7 FP inh = inhibitors of Tn7 peptide binding to fibrin DD(E), primary screen, biochemical, fluorescence polarization, human fibrin, Tn7 probe | FP displacement of FITC-Tn7 peptide from fibrin DD(E); 0% = median of compound wells per plate | inhibition, % at 8.3 µM | 370,000 tested, 0.13% active;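 active means inhibition above the mean of compounds falling within the control limits plus 3 SD of them, cut at about 14% in these data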
Target sequence (P02675 whole entry, looked up): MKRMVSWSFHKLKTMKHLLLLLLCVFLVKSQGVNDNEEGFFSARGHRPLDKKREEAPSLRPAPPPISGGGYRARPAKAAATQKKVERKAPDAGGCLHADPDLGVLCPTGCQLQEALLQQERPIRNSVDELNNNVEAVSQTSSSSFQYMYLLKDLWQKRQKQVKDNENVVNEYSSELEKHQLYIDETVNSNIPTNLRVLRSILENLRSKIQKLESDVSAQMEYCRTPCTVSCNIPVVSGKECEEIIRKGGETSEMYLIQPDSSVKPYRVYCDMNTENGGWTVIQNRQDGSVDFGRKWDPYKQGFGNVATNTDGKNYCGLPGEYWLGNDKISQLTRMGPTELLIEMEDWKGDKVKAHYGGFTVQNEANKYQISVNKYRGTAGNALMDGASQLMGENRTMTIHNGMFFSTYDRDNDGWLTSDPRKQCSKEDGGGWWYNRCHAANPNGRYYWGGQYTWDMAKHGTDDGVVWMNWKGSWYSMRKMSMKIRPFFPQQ
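Assay system: Human fibrin DD(E) protein | Medium: Tris buffer with calcium and detergent, pH 7.8 | Reagent: 0.1 µM fluorescent Tn7 | Compound dosing: Single point at 8.3 µM | Times: 10 min preincubation, 3 h with tracer, room temperature | Detection: Fluorescence polarization of the labelled Tn7 tracer | Controls: Aha-Tn7 high control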
ABHD4 inh = ABHD4 inhibitors, primary screen, biochemical, fluorescence polarization, mouse | inhibition, % at 8.92 µM | purified mABHD4, FP-Rh probe fluorescence polarization | (Lyso)-N-acylphosphatidylethanolamine lipase (Mus musculus), Q8VD66 | 370,000 tested, 0.54% active;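 active means inhibition exceeding the mean over every tested compound plus 3 SD, cut at about 30% in these data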
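system = mouse ABHD4 enzyme, wild type | medium = HEPES pH 7.0, NaCl, Pluronic buffer | also added = FP-Rh probe | incubation = Enzyme–compound pre-incubation 45 min, then probe 60 min, both 25 °C | technique = fluorescence polarization, excitation 525 nm, emission 598 nm, BODIPY TMR filters | controls = S159A mutant high control, sample median low control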
HTRA1 inhibitor = HTRA1 serine protease inhibitors, primary screen, biochemical, fluorescence polarization, HTS; inhibition, % at 5.96 µM; recombinant HTRA1, FP-rhodamine activity-based probe; Q92743; AID 504803, 2011; 340,000 tested, 0.5% active; in the data active means inhibition above about 36%
Tn6 DDE FP = inhibitors of Tn6 peptide binding to fibrin DD(E), primary screen, biochemical, fluorescence polarization, human fibrin, Tn6 probe; Fibrinogen beta chain (Homo sapiens), P02675; Fibrin DD(E) TRITC-Tn6 fluorescence polarization displacement; inhibition, % at 8.3 µM; 370,000 tested, 0.21% active;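 active means inhibition above a per-campaign cutoff: mean of compounds within control limits plus 3 SD, cut at about 15% in these data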
DDE Tn6 FP ctr = counter-screen hit for Tn6 peptide-fibrin DD(E) binding disruption. shares compounds with Tn6 DDE FP. 680 tested, 2% active. inhibition, % at 8.3 µM. TRITC-Tn6 fluorescence polarization displacement; 0% = median of compound wells, not DMSO;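 active means inhibition above the mean of test compounds lying between the control limits plus 3 SD of those, cut at about 14% in these data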
DDE Tn6 confirm = inhibitors of Tn6 peptide binding to fibrin DD(E), confirmation, biochemical, fluorescence polarization, human fibrin, Tn6 probe. shares compounds with Tn6 DDE FP. FP displacement of TRITC-Tn6 peptide from DD(E); 0% = per-plate median of test wells. inhibition, % at 8.3 µM. 680 tested, 10% active;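 active means inhibition above the mean of compounds lying within the control limits plus 3 SD, cut at about 16% in these data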
Numbers stand for hits; - = inactive; . = no result shown. Hits are enriched below; roughly 1.8% of the tested compounds scored in any of these assays.

SMILES | TCR-CD3 inh | SIAE primary | DDE Tn7 FP inh | ABHD4 inh | HTRA1 inhibitor | Tn6 DDE FP | DDE Tn6 FP ctr | DDE Tn6 confirm
Cc1ccc(NC(=O)C(c2ccccc2)N2CCN(CC(=O)N3CCOCC3)CC2)cc1 (configuration not stated) | - | - | - | - | - | - | . | .
CN(C)c1ccc(-c2nc3ncc(Cl)cc3[nH]2)cc1 | . | - | - | - | . | - | . | .
O=C(O)c1cn(-c2ccc(N3CCCC3)c(F)c2)c2c(F)c(F)c(F)cc2c1=O | - | - | - | - | - | 17.8 | - | -
O=C(Nc1cccc([N+](=O)[O-])c1)c1ccc([N+](=O)[O-])o1 | - | - | - | - | - | 18.1 | - | -
COc1ccc(OC)c(-c2nnc(SCC(=O)N3CCOCC3)o2)c1 | - | - | - | - | - | 18.8 | - | -
COc1ccc(-n2c(SCC(=O)NCCCSC)nnc2-c2ccncc2)cc1 | . | - | - | - | . | - | . | .
COC1=CC(=O)OC(c2ccc(C(F)(F)F)cc2)C1 (configuration not stated) | - | - | - | - | . | 16.0 | - | -
CCCCOCCCNC(=O)C[C@H]1C[C@@]2(C(=O)OC)C(=C[C@H](C(C)(C)C)O[C@@H]2C)N(Cc2ccc(Cl)cc2Cl)C1=O | . | - | - | - | . | - | . | .
COCC(=O)NNC(=O)c1ccccc1OC | - | - | - | - | - | - | . | .
CCOc1ccc(-n2c(SCC(=O)Nc3ccc(OCc4ccccc4)cc3)nnc2-c2ccc(Cl)cc2)cc1 | . | - | - | - | . | - | . | .
CCOc1ccc(NC(=O)C(CC)NC(=O)c2ccccc2CO)cc1 (configuration not stated) | - | - | - | - | - | 19.9 | - | -
O=C(OCc1cc([N+](=O)[O-])cc2c1OCOC2)c1ccccn1 | - | - | - | - | - | 17.5 | - | -
COc1cccc(Nc2nc(C(C)N)cs2)n1 (configuration not stated) | - | - | - | - | . | - | . | .
Cc1ccc(S(=O)(=O)CCC(=O)OCCOc2cccc(Br)c2)cc1 | - | - | - | - | - | 15.4 | - | -
Nn1c(SCC(=O)N2CCOCC2)nnc1-c1cc(-c2ccc(F)cc2)n[nH]1 | . | - | - | - | . | 15.9 | - | -
COCCCN1C(=O)[C@H](CC(=O)NCc2cccc3ccccc23)[C@]2(C(=O)OC)CCCCC=C12 | . | - | - | - | . | - | . | .
COc1ccc(C(=O)NCc2nnc(SCC(=O)Nc3cc(OC)ccc3OC)o2)cc1 | - | - | - | - | - | 15.4 | - | -
O=C(CSc1nnc(-c2ccccn2)n1Cc1ccco1)Nc1ccc2c(c1)OCO2 | - | - | - | - | - | 15.3 | - | -
CC(=O)NCc1ccc(S(=O)(=O)NC(C(=O)O)C(C)C)cc1 (configuration not stated) | - | - | - | - | - | 16.0 | - | -
COC(=O)CCC(=O)N1C2=NC3=C(C(=O)N(Cc4ccc5c(c4)OCO5)C3=O)C3N(C)c4ccccc4[C@]23C[C@H]1CO (some centres not stated) | . | - | - | - | . | - | . | .
O=C(CCN1C(=O)/C(=C/c2ccc(F)cc2)SC1=S)NCCCn1ccnc1 | - | - | - | - | - | - | . | .
O=C(CCN1C(=O)/C(=C/c2ccccc2Cl)SC1=S)NNC(=O)c1cccnc1 | - | - | - | - | - | - | . | .
O=C(Nc1nc(-c2ccccc2)cs1)c1ccc(=O)[nH]c1 | - | - | - | - | - | - | . | .
COc1cc(/C=C/c2ccc3cccc(OC)c3n2)c(OC(C)=O)c([N+](=O)[O-])c1 | - | - | - | - | - | - | . | .
COc1ccc(NC(=O)C2CCCN2C(=O)NC2CCCCC2)cc1 (configuration not stated) | - | - | - | - | - | 17.4 | - | -
SMILES | TCR-CD3 inh | SIAE primary | DDE Tn7 FP inh | ABHD4 inh | HTRA1 inhibitor | Tn6 DDE FP | DDE Tn6 FP ctr | DDE Tn6 confirm
O=C(COC(=O)c1ccccc1NC(=O)c1ccccc1)c1cccc([N+](=O)[O-])c1 | - | - | - | - | - | 16.8 | - | -
Cc1ccc(-c2csc3nc4cc(C(=O)NC5CCC(O)CC5)ccc4c(=O)n23)cc1 (configuration not stated) | - | - | - | - | - | 17.3 | - | -
CCOC(=O)COc1cc(-n2c(=S)[nH]c3cc(OC)c(OC)cc3c2=O)c(Cl)cc1Cl | - | - | - | - | - | - | . | .
Cc1ccc2c(c1)N(Cc1ccccn1)C(=O)C(C)O2 (configuration not stated) | - | - | - | - | - | 16.9 | - | -
CCOc1ccc(NC(=O)[C@@H](NC(=O)c2ccccc2Br)C(C)C)cc1 | - | - | - | - | - | - | . | .
CC1=NN(c2ccccc2)C(=O)C1 | - | - | - | - | - | - | . | .
CCN1CC=C2C(C1)C(c1ccc(Cl)s1)C(C#N)=C(N)C2(C#N)C#N (configuration not stated) | - | - | - | - | - | 15.8 | - | -
Cc1nc(CSc2ccc(Cl)cc2)cc(N2CCOCC2)n1 | - | - | - | - | - | - | . | .
CC(=O)Nc1nc2cc3c(cc2s1)OCO3 | - | - | - | - | - | 15.5 | - | -
Cc1ccc(Nc2nc3ccccc3s2)c(C)c1 | - | - | - | - | - | - | . | .
Cc1cccc(-c2cccc3c4c([nH]c23)[C@@H]2C[C@H](N(C)C(=S)Nc3ccc(C#N)cc3)[C@H]([C@H](C)O)CN2CC4)c1 | . | - | - | - | . | - | . | .
COc1ccc(NC(=O)CC(C)(C)C)c([N+](=O)[O-])c1 | - | - | - | - | - | 16.2 | - | -
CCOC(=O)Cc1cc(-c2ccc(F)cc2)nc2ccc3ccccc3c12 | - | - | - | - | - | 16.1 | - | -
COc1ccccc1C(C)NCC(=O)NC(=O)NCc1ccco1 (configuration not stated) | - | - | - | - | - | 56.9 | - | -
O=C(N[C@@H](Cc1ccccc1)C(=O)OCC(=O)N1CCOCC1)c1cccs1 | - | - | - | - | - | 17.8 | - | -
